# Screening results (PubChem BioAssay)
# PGE2 EP2 inh: EP2 receptor (human) inhibition | inhibition, % at 25 µM | C6 glioma cells expressing human EP2, cAMP TR-FRET; cells stimulated with saturating PGE2 | hit rate 0.52% among 260,000;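 active means percent inhibition above 40 after rounding to a whole number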;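 further: rat C6 glioma host cells with rolipram phosphodiesterase inhibitor present; the protocol text gives 20 µM as final concentration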
# NPY-Y1 antag: blocks the human neuropeptide Y Y1 receptor. P25929. HEK293-CNG Y1 cells, membrane potential fluorescence; NPY at EC95, then isoproterenol. inhibition, % at 3.6 µM. hit rate 1% among 200,000;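 active means inhibition above the campaign mean inhibition of all tested compounds plus 3 SD, cut at about 20% in these data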;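 further: 0% = DMSO wells given NPY plus isoproterenol and 100% = isoproterenol alone without NPY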
# Target sequence (P25929 whole entry, looked up): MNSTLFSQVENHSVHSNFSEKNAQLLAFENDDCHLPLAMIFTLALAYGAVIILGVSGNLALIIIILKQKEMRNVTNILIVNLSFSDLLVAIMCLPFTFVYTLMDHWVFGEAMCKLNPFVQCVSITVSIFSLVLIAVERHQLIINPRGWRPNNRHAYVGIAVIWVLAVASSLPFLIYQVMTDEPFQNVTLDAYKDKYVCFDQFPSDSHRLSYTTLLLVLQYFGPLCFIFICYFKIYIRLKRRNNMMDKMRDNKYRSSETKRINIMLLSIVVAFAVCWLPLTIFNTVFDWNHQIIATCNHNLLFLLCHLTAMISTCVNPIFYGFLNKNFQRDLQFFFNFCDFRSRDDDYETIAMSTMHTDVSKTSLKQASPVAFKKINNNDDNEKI
#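 Benchmarks – high control isoproterenol alone, low control NPY with isoproterenol · Material – HEK293 Y1/CNG channel cell line · Times – dye 3 h, compound 60 min room temperature, stimulation 45 min · Probe or stimulus – NPY (25 nM), isoproterenol (1 µM), Ro 20-1724 (25 µM) · Evaluation – % inhibition of NPY effect · Signal – fluorescence, membrane potential probe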
# EP2 modulator: EP2 receptor (human) modulation; P43116; EP2-expressing cells, cAMP HTRF FRET, PGE2 co-stimulation; induction, % at 25 µM; hit rate 0.83% among 260,000; AID 940;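 active means compounds whose cAMP rise, as percent of the full-agonist control response, exceeds 60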;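 further: rat C6 glioma line stably carrying human EP2 under a CMV promoter; the protocol text gives 20 µM as final concentration; 100% = response of wells given 1 µM PGE2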
# NPY-Y2 antag: blocks the human neuropeptide Y Y2 receptor; P49146; NPY-Y2 expressing cells, antagonist mode; inhibition, % at 2.7 µM; hit rate 0.99% among 140,000; AID 793; in the data active means inhibition above about 17%;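 further: 0% = vehicle with agonist challenge and 100% = reference antagonist with challenge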
# NPY1 pot ag: human NPY-Y1 potentiation or agonism, primary screen | activation, % at 3.6 µM | AID 1304 | hit rate 0.37% among 220,000 | P25929 | NPY-Y1 expressing cells, potentiator/agonist activation; in the data active means activation above about 33%, passing the limit was not always enough;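 further: cells stimulated with NPY at EC10 then isoproterenol at EC100; 0% = low agonist plus stimulus and 100% = saturating agonist plus stimulus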
# NPY2 pot ag: potentiators or agonists of human neuropeptide Y receptor Y2 | hit rate 0.45% among 220,000 | P49146 | cells expressing NPY-Y2, potentiator/agonist read-out | activation, % at 3.6 µM; in the data active means activation above about 27%;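 further: cells stimulated with NPY near EC25 plus isoproterenol at EC100; 0% = vehicle plus submaximal agonist and 100% = vehicle plus saturating agonist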
# NPY-Y1 antag ct: human NPY-Y1 antagonism in NPY-Y2 counter-screen; shares compounds with NPY-Y2 antag; cell-based NPY-Y1 antagonism counterscreen; inhibition, % at 3.6 µM; hit rate 19% among 710; in the data active means inhibition above about 20%;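 further: cells challenged with NPY then isoproterenol with cAMP sensed through a CNG channel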
# NPY2 antag conf: confirmation of human neuropeptide Y receptor Y2 antagonists; shares compounds with NPY-Y2 antag; HEK293 NPY-Y2 CNG channel, membrane potential fluorescence; inhibition, % at 2.8 µM; hit rate 32% among 710;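 active means mean inhibition of triplicate wells above the hit cutoff set in the primary screen, cut at about 17% in these data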;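 further: 0% = DMSO with NPY challenge and 100% = BIIE0246 high control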
# Starred values were filed as active, the others as inactive; . = not tested or not shown. Sampled rows, rich in hits. Any-hit rate of the full collection: about 2.8%.
SMILES,PGE2 EP2 inh,NPY-Y1 antag,EP2 modulator,NPY-Y2 antag,NPY1 pot ag,NPY2 pot ag,NPY-Y1 antag ct,NPY2 antag conf
O=C(Nc1ccccc1)OCc1cc(-c2ccccc2Cl)on1,.,16,-35,22*,-10,-19,19,18*
CC1(C)CC(=O)C=C(NCc2ccc(Cl)c(Cl)c2)C1,2,13,-2,18*,-15,-4,9,7
Cc1nn(C(C)(C)C)c(OC(=O)c2ccc(Br)o2)c1Sc1ccccc1,2,6,19,18*,8,10,5,16
CN(C)CCC(=O)N1c2ccccc2Sc2ccc(Cl)cc21,2,0,-22,.,6,5,.,.
CCn1c(C(C)NC(=O)c2cccs2)n[nH]c1=S (centres undefined),11,1,3,22*,5,-2,1,0
CC(=O)OCCCNc1cc(Sc2ccc(C)cc2)c2nonc2c1[N+](=O)[O-],5,0,6,3,1,10,.,.
CSc1nc(SCC(=O)O)c2sc3nc(-c4ccccc4)c4c(c3c2n1)CCC4,10,.,61*,.,11,-12,.,.
CCC1(C)Cc2ccccc2-c2nc3n(c(=O)c21)CCCCC3 (centres undefined),9,4,57,4,-13,-7,.,.
Cc1ccc(-c2csc3ncnc(Cl)c23)cc1,7,2,45,2,1,-1,.,.
Cn1c(NN)nc2c(c1=O)C1(CCCC1)Cc1ccccc1-2,10,.,59,.,.,.,.,.
CCOc1ccc(Oc2c(/C=N/NC(C)=O)c(C)nn2-c2ccccc2)cc1,6,12,14,32*,-56,-11,16,31*
Nc1cc(-c2cccs2)nn(CC(=O)NC23CC4CC(CC(C4)C2)C3)c1=O,6,.,-90,.,.,.,.,.
OCC1CCCN(c2nc(CN3CCCCC3)nc3scc(-c4ccccc4)c23)C1 (centres undefined),9,17,0,23*,-21,4,18,17
COc1cc(NC(=O)C2CC(=O)N(c3ccc(C)cc3)C2)c(OC)cc1Cl (centres undefined),11,.,-18,.,.,.,.,.
CN(C)c1ccc(-c2nn3c(-c4ccc(Cl)cc4)nnc3s2)cc1,5,5,14,4,3,2,.,.
Cc1ccc(OCCCCN(C)Cc2ccccc2)c(Br)c1,7,11,-30,18*,-41,-16,13,18*
c1ccc(CCNc2nc(-c3ccncc3)nc3ccccc23)cc1,46*,.,-29,.,13,5,.,.
CCC(=O)Nc1ccc(NC(=O)CSc2nnc(C3CC3)n2C)cc1,10,.,-47,.,.,.,.,.
CNC(=S)N(CCc1ccccc1C)Cc1cc2cc3c(cc2[nH]c1=O)OCO3,26,.,-39,.,.,.,.,.
O=C(c1cnccn1)N1CCC2(CC1)CC(O)(c1ccc(F)cc1)CO2 (centres undefined),.,.,18,.,.,.,.,.
Cc1ccc(-c2nn3c(C)nnc3c3ccccc23)cc1S(=O)(=O)NC(C)c1ccccc1 (centres undefined),5,4,27,18*,-8,-26,12,19*
COc1ccc(CCNC(=O)CSc2nc(O)c(CC(C)C)c(=O)[nH]2)cc1OC,13,-2,24,17*,4,6,2,2
N#Cc1nc(COc2cccc(Cl)c2)oc1N1CCN(c2ccccc2)CC1,7,8,-51,25*,-20,-18,15,20*
CCCN1Cc2cccc(C(=O)N3CCN(c4ccc(OC)cc4)CC3)c2C1=O,3,-4,-10,.,6,-4,.,.
O=C(NC1CCCCC1)C(c1ccco1)N(Cc1cccnc1)C(=O)C1COc2ccccc2O1 (centres undefined),7,15,29,19*,-20,-5,4,6
SMILES,PGE2 EP2 inh,NPY-Y1 antag,EP2 modulator,NPY-Y2 antag,NPY1 pot ag,NPY2 pot ag,NPY-Y1 antag ct,NPY2 antag conf
Cc1nn(C(C)(C)C)c(OC(=O)c2cccs2)c1Sc1ccccc1,5,13,57,26*,-18,7,11,6
CCN1CCCC1CN(Cc1ccncc1)Cc1c(OC)cccc1OC (centres undefined),12,.,-29,.,.,.,.,.
CCC(C)(C)NC(=O)C(c1ccc(C)o1)N(C(=O)c1snc(C(N)=O)c1N)c1ccc(C)cc1 (centres undefined),9,.,29,.,.,.,.,.
COc1ccc(/C=N/NC(=O)c2nc(-c3ccccc3)cc(-c3ccccc3)n2)cc1,15,2,-10,20*,-53,-57,22*,27*
Oc1ccc([C@H]2Oc3cc(O)cc(O)c3C[C@H]2O)cc1,9,.,11,.,.,.,.,.
CCOC(=O)C1=C(C)N(C)C(C)=C(C(=O)OCC)C1c1ccc(C(=O)OC)cc1,8,35*,33,25*,-15,-13,.,.
Nc1ccc2c(c1)C(=O)C(=O)c1ccccc1-2,30,9,7,48*,-9,-3,17,35*
CCN(Cc1ccccc1)C(c1cccs1)c1nnnn1C1CCCCC1 (centres undefined),10,13,31,9,5,7,.,.
CCCC(c1nnnn1C1CCCC1)N1CCN(c2ccccc2F)CC1 (centres undefined),11,14,-11,18*,-3,-17,18,4
Cc1ccc(SCC(=O)N2CCOCC2)cc1,11,-8,18,2,5,-4,.,.
O=C(O)c1ccccc1N/N=C/C1=C(N2CCOCC2)C(=C\c2ccccc2)/CC1,13,.,44,.,29,19,.,.
Cc1ccccc1OCCCSc1nc2ccccc2[nH]1,7,7,0,17*,-12,8,4,2
Cc1nc2c3ccccc3nc(SCC(=O)c3ccc(Cl)cc3)n2n1,3,13,6,27*,5,-5,21*,15
CCCSc1nc(C)nc2c1c(=O)n(C)c(=O)n2C,10,0,25,1,2,-2,.,.
NC(=O)c1nc(-c2ccccc2F)nc2c1[nH]c(=O)n2Cc1ccccc1,.,.,-13,.,.,.,.,.
CCC(C)(C)n1nnnc1C(c1ccc2ncccc2c1)N1CCCC(C)C1 (centres undefined),7,19,34,18*,-11,-1,11,10
FC(F)(F)c1cccc(-c2nc3nc(Cl)c(Cl)nc3[nH]2)c1,11,.,12,.,21,40,.,.
Cc1sc2nc(C(C)C)n3c(SCC(=O)N4CCCCC4)nnc3c2c1C,8,.,0,.,.,.,.,.
Cc1ccc(Nc2nc(NCc3ccco3)c3ccccc3n2)cc1,42*,13,-51,.,-4,11,.,.
CC(C)C(=O)N1CCN(c2ccccc2NC(=O)c2ccccc2)CC1,11,.,1,.,.,.,.,.
